How the values were obtained:
HT-29 [1] = experiment: Growth inhibition of human HT-29 cells assessed as cell vitality at 5 uM up to 72 hrs by hemocytometry relative to control; format: functional; design: scale not given: the % may be the effect or the level left
Outline: (§1)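 Exponentially growing HT-29 colon adenocarcinoma cells (D-MEM, 10% FBS, 37 °C, 5% CO2) exposed to vehicle (DMSO, final <0.1%) or 1, 5 and 10 μM compound in 10% FBS medium for 24, 48 and 72 hs; cells washed, trypsinized and counted by Bürker hemocytometer, three counts per well. Viability relative to vehicle; mean ± SD of three independent experiments in duplicate.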

HT-29 [2] = experiment: Growth inhibition of human HT-29 cells assessed as cell vitality at 10 uM after 48 hrs by hemocytometry relative to control; format: functional; design: scale not given: the % may be the effect or the level left; outline: as §1
[3] = Growth inhibition of HEK293T cells assessed as cell vitality at 10 uM after 48 hrs by hemocytometry relative to control; format: cell-based, HEK-293T; conditions: human, read-out: Activity
Outline: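 HEK293T grown in DMEM with 10% FBS, penicillin-streptomycin and L-glutamine, exposed 48 h to 10 μM compound (DMSO under 0.1% final) alongside HT-29. Cells trypsinized and counted on a Bürker hemocytometer, three counts per well; viability relative to vehicle-treated cells; three independent experiments in duplicate, mean ± SD.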

SMILES: C[C@H](Oc1ccc(Cc2ccc(OCc3coc(-c4ccccc4)n3)cc2)cc1)C(=O)O
- Activity (HT-29 [1]): 45%
- Activity (HT-29 [2]): 40%
- viability at 48 h, 10 µM [3]: 75%
